Calls of active or inactive are those of the source. The rule behind the calls is not given here.
Columns and labels:
[1] = test system: B16-F0; test: Extracellular melanogenesis-stimulating activity in mouse B16F0 cells at 6.25 uM after 72 hrs by spectrophotometry relative to control; format: functional
How it was run: (§1)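 B16-F0 cells in DMEM with 10% FBS were seeded at 5.0 × 10⁴ cells/well and adhered for 24 h. They were treated for 72 h at 200–10 µM or 50–6.25 µM, depending on compound series. Absorbance of the collected culture medium at 510 nm gave extracellular melanin, expressed as % of DMSO-treated control. Experiments were done twice.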

[2] = Cytotoxicity against mouse B16F0 cells assessed as cell viability at 25 uM after 72 hrs by MTT assay; format: cell-based; details: read-out: Activity
How it was run: (§2)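 B16-F0 cells were seeded at 5.0 × 10⁴ cells/well and allowed to adhere for 24 h at 37 °C. They were exposed for 72 h to compound at 200–10 µM or 50–6.25 µM, depending on compound series. MTT (5 mg/mL stock in PBS) was added for 4 h at 37 °C in 5% CO₂, then dissolved in isopropanol/0.04 N HCl and read at 590 nm. Viability is % of DMSO control; experiments were done twice.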

[3] = test system: B16-F0; test: Intracellular melanogenesis-stimulating activity in mouse B16F0 cells at 25 uM after 72 hrs by spectrophotometry relative to control; format: functional
How it was run: (§3)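 Cells were seeded at 5.0 × 10⁴ cells/well, adhered for 24 h, then treated with compound for 72 h. After a PBS wash, cells were lysed in 1 M NaOH at 100 °C for 30 min to solubilize melanin. Lysate absorbance at 405 nm served as the intracellular melanin index, expressed as % of DMSO control. Experiments were done twice.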

[4] = test system: B16-F0; test: Extracellular melanogenesis-stimulating activity in mouse B16F0 cells at 12.5 uM after 72 hrs by spectrophotometry relative to control; format: functional; how it was run: as §1
[5] = Cytotoxicity against mouse B16F0 cells assessed as cell viability at 6.25 uM after 72 hrs by MTT assay; format: cell-based; details: read-out: Activity; how it was run: as §2
[6] = test system: B16-F0; test: Extracellular melanogenesis-stimulating activity in mouse B16F0 cells at 25 uM after 72 hrs by spectrophotometry relative to control; format: functional; how it was run: as §1
[7] = test system: B16-F0; test: Intracellular melanogenesis-stimulating activity in mouse B16F0 cells at 12.5 uM after 72 hrs by spectrophotometry relative to control; format: functional; how it was run: as §3
[8] = Cytotoxicity against mouse B16F0 cells assessed as cell viability at 12.5 uM after 72 hrs by MTT assay; format: cell-based; details: read-out: Activity; how it was run: as §2
[9] = test system: B16-F0; test: Intracellular melanogenesis-stimulating activity in mouse B16F0 cells at 6.25 uM after 72 hrs by spectrophotometry relative to control; format: functional; how it was run: as §3
[10] = test system: B16-F0; test: Induction of melanogenesis-stimulating activity in mouse B16F0 cells assessed as increase in p-p38 MAPK level at 3.1 to 12.5 uM after 72 hrs by Western blotting analysis; format: functional, cell-based
How it was run: (§4)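 B16 cells were treated for 72 h at 0–12.5 µM and lysed in RIPA with protease inhibitors (0 °C, 30 min). Lanes held 10 µg protein on 10% SDS–PAGE, transferred to PVDF and blocked with 2% BSA/TBST at 4 °C overnight. Primaries ran 2 h: MITF 1:1000, tyrosinase, TRP-1 and p-p38 1:200, TRP-2 and p38 1:100. HRP secondary was 1:5000 for 2 h, with ECL densitometry. GAPDH blotted; three independent experiments.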

[11] = test system: B16-F0; test: Induction of melanogenesis-stimulating activity in mouse B16F0 cells assessed as increase in TRP-1 protein expression at 3.1 to 12.5 uM after 72 hrs by Western blotting analysis; format: functional, cell-based; how it was run: as §4
[12] = test system: B16-F0; test: Induction of melanogenesis-stimulating activity in mouse B16F0 cells assessed as increase in TRP-2 protein expression at 3.1 to 12.5 uM after 72 hrs by Western blotting analysis; format: functional, cell-based; how it was run: as §4
[13] = test system: B16-F0; test: Induction of melanogenesis-stimulating activity in mouse B16F0 cells assessed as increase in tyrosinase protein expression at 3.1 to 12.5 uM after 72 hrs by Western blotting analysis; format: functional, cell-based; how it was run: as §4
[14] = Cytotoxicity against mouse B16F0 cells assessed as cell viability at 50 uM after 72 hrs by MTT assay; format: cell-based; details: read-out: Activity; how it was run: as §2
[15] = test system: B16-F0; test: Extracellular melanogenesis-stimulating activity in mouse B16F0 cells at 50 uM after 72 hrs by spectrophotometry relative to control; format: functional; how it was run: as §1
[16] = test system: B16-F0; test: Intracellular melanogenesis-stimulating activity in mouse B16F0 cells at 50 uM after 72 hrs by spectrophotometry relative to control; format: functional; how it was run: as §3
[17] = test system: B16-F0; test: Induction of melanogenesis-stimulating activity in mouse B16F0 cells assessed as increase in MITF protein expression at 3.1 to 12.5 uM after 72 hrs by Western blotting analysis; format: functional, cell-based; how it was run: as §4
[18] = test system: B16-F0; test: Intracellular melanogenesis-stimulating activity in mouse B16F0 cells at 100 uM after 72 hrs by spectrophotometry relative to control; format: functional
[19] = test system: B16-F0; test: Intracellular melanogenesis-stimulating activity in mouse B16F0 cells after 72 hrs by spectrophotometry relative to control; format: functional, cell-based; how it was run: as §3
[20] = Cytotoxicity against mouse B16F0 cells assessed as cell viability at 100 uM after 72 hrs by MTT assay; format: cell-based; details: read-out: Activity; how it was run: as §2
[21] = test system: B16-F0; test: Intracellular melanogenesis-stimulating activity in mouse B16F0 cells at 10 uM after 72 hrs by spectrophotometry relative to control; format: functional
[22] = test system: B16-F0; test: Intracellular melanogenesis-stimulating activity in mouse B16F0 cells at 200 uM after 72 hrs by spectrophotometry relative to control; format: functional
[23] = test system: B16-F0; test: Extracellular melanogenesis-stimulating activity in mouse B16F0 cells at 10 uM after 72 hrs by spectrophotometry relative to control; format: functional; how it was run: as §1
[24] = Cytotoxicity against mouse B16F0 cells assessed as cell viability at 200 uM after 72 hrs by MTT assay; format: cell-based; details: read-out: Activity; how it was run: as §2
[25] = test system: B16-F0; test: Extracellular melanogenesis-stimulating activity in mouse B16F0 cells at 100 uM after 72 hrs by spectrophotometry relative to control; format: functional; how it was run: as §1
[26] = Cytotoxicity against mouse B16F0 cells assessed as cell viability at 10 uM after 72 hrs by MTT assay; format: cell-based; details: read-out: Activity; how it was run: as §2
[27] = test system: B16-F0; test: Extracellular melanogenesis-stimulating activity in mouse B16F0 cells at 200 uM after 72 hrs by spectrophotometry relative to control; format: functional; how it was run: as §1

SMILES	viability at 72 h, 25 µM [2]	Activity [3]	Activity [4]	Activity [6]	Activity [7]	viability at 72 h, 12.5 µM [8]	viability at 72 h, 50 µM [14]	Activity [15]	Activity [16]	Activity [18]	Activity [19]	viability at 72 h, 100 µM [20]	Activity [21]	Activity [22]	Activity [23]	viability at 72 h, 200 µM [24]	Activity [25]	viability at 72 h, 10 µM [26]	Activity [27]	also measured
COc1cc(O)c2c(=O)c(OC)c(-c3ccc(O)c(O)c3)oc2c1	54.1%	187.6%	304.3%	265.5%	171.2%	60.4%														Activity [1]: 222.8%; viability at 72 h, 6.25 µM [5]: 80.4%; Activity [9]: 134%
COc1c(-c2ccc(O)c(O)c2)oc2cc(O)cc(O)c2c1=O [3-O-METHYLQUERCETIN]	88.1%	146.5%	124.1%	130.8%	137%	98.2%	74.4%	224.9%	157.3%											Activity [10]: inactive; Activity [11]: Active; Activity [12]: Active; Activity [13]: Active; Activity [17]: inactive
O=c1c(O[C@@H]2O[C@H](CO)[C@@H](O)[C@H](O)[C@H]2O)c(-c2ccc(O)c(O)c2)oc2cc(O)cc(O)c12 [ISOQUERCETIN]										157.1%	Dose-dependent effect	80.9%	116.3%	206.9%	91%	68.4%	85.1%	105%	86.1%	
O=c1c(O[C@@H]2O[C@H](CO)[C@@H](O[C@@H]3O[C@H](CO)[C@@H](O)[C@H](O)[C@H]3O)[C@H](O)[C@H]2O)c(-c2ccc(O[C@@H]3O[C@H](CO)[C@@H](O)[C@H](O)[C@H]3O)c(O)c2)oc2cc(O)cc(O)c12										151.5%	Dose-dependent effect	86.8%	137%	190.5%	99.7%	74.8%	116%	90%	125.5%	
CC(=O)OC[C@H]1O[C@@H](Oc2c(-c3ccc(O)c(O)c3)oc3cc(O)cc(O)c3c2=O)[C@H](OC(C)=O)[C@@H](OC(C)=O)[C@@H]1OC(C)=O	102%	121.4%	89.3%	101.5%	122.4%	114%	104%	96.1%	148.4%											
